The source made the active and inactive calls. No cut-off for these calls is given here.
Key:
[1] = test system: HT-29; assay: Inhibition of ERK phosphorylation in human HT-29 cells pre-incubated with PD0325901 for 2 hrs followed by compound addition at 0.3 uM and further incubated for 8 hrs by Western blot analysis; assay type: cell-based
[2] = test system: HT-29; assay: Inhibition of ERK phosphorylation in human HT-29 cells pre-incubated with MLN4924 for 2 hrs followed by compound addition at 0.3 uM and further incubated for 8 hrs by Western blot analysis; assay type: cell-based
[3] = test system: HT-29; assay: Inhibition of ERK phosphorylation in human HT-29 cells pre-incubated with MG132 for 2 hrs followed by compound addition at 0.3 uM and further incubated for 8 hrs by Western blot analysis; assay type: cell-based
[4] = test system: HT-29; assay: Inhibition of ERK phosphorylation in human HT-29 cells incubated for 24 hrs by Western blot analysis; assay type: cell-based
[5] = test system: HT-29; assay: Inhibition of colony formation in human HT-29 cells at 30 to 300 nM incubated for 10 days by crystal violet staining based assay; assay type: functional, cell-based; conditions: dose 30-300 nM, time 10.0 day
Method in brief: (§1)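 HT-29 clonogenic assay: cells were exposed to compounds for 10 days, then fixed and stained with crystal violet. Two independent experiments.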

[6] = test system: HT-29; assay: Inhibition of ERK phosphorylation in human HT-29 cells pre-incubated with POMA for 2 hrs followed by compound addition at 0.3 uM and further incubated for 8 hrs by Western blot analysis; assay type: cell-based
[7] = test system: HT-29; assay: Inhibition of ERK phosphorylation in human HT-29 cells at 0.3 uM and further incubated for 8 hrs by Western blot analysis
[8] = test system: NCI-H3122; assay: Inhibition of ERK phosphorylation in human NCI-H3122 cells at 0.3 to 3 uM and incubated for 24 hrs by Western blot analysis; assay type: cell-based; conditions: dose 0.3-3 µM
Method in brief: (§2)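 H3122 and SU-DHL-1 cells were treated with compounds, and MEK1/2, pMEK and pERK were assessed by Western blot of lysates.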

[9] = test system: NCI-H3122; assay: Antiproliferative activity against human NCI-H3122 cells at 0.014 to 3.33 uM incubated for 3 days by WST8 assay; assay type: functional, cell-based; conditions: dose 0.014-3.33 µM, time 3.0 day
Method in brief: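 NCI-H3122 cells were exposed to serial compound dilutions for 3 days, with WST-8 live-cell readout. Each concentration was run in triplicate. Student's t-test per concentration versus DMSO.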

[10] = test system: HT-29; assay: Inhibition of ERK phosphorylation in human HT-29 cells at 0.3 to 3 uM incubated for 24 hrs by Western blot analysis; assay type: cell-based; conditions: dose 0.3-3 µM
[11] = test system: SU-DHL-1; assay: Inhibition of ERK phosphorylation in human SU-DHL-1 cells at 0.3 to 3 uM and incubated for 24 hrs by Western blot analysis; assay type: cell-based; conditions: dose 0.3-3 µM; method in brief: as §2
[12] = test system: HT-29; assay: Inhibition of colony formation in human HT-29 cells at 10 to 100 nM incubated for 10 days by crystal violet staining based assay; assay type: functional, cell-based; conditions: dose 10-100 nM, time 10.0 day; method in brief: as §1
[13] = Toxicity in Swiss albino mouse assessed as drug tolerability at 50 mg/kg, ip administered as single dose and measured up to 8 hrs; assay type: organism-based; conditions: in vivo
[14] = test system: HT-29; assay: Inhibition of ERK phosphorylation in human HT-29 cells pre-incubated with MLN4924 for 2 hrs followed by compound addition at 0.1 uM and further incubated for 8 hrs by Western blot analysis; assay type: cell-based
[15] = Toxicity in Swiss albino mouse assessed as effect on clinical signs at 50 mg/kg, ip administered as single dose and measured up to 8 hrs; assay type: organism-based; conditions: in vivo
[16] = Drug level in Swiss albino mouse plasma at 50 mg/kg, ip administered as single dose and measured up to 8 hrs by LC-MS/MS analysis; assay type: ADME, organism-based; conditions: in vivo
[17] = test system: SK-MEL-28; assay: Inhibition of ERK phosphorylation in human SK-MEL-28 cells at 0.0001 to 3 uM incubated for 24 hrs by Western blot analysis; assay type: cell-based; conditions: dose 0.0001-3 µM
[18] = test system: HT-29; assay: Inhibition of ERK phosphorylation in human HT-29 cells pre-incubated with MG-132 for 2 hrs followed by compound addition at 0.1 uM and further incubated for 8 hrs by Western blot analysis; assay type: cell-based
[19] = test system: HT-29; assay: Inhibition of ERK phosphorylation in human HT-29 cells pre-incubated with VH032 for 2 hrs followed by compound addition at 0.1 uM and further incubated for 8 hrs by Western blot analysis; assay type: cell-based
[20] = test system: HT-29; assay: Inhibition of ERK phosphorylation in human HT-29 cells pre-incubated with PD0325901 for 2 hrs followed by compound addition at 0.1 uM and further incubated for 8 hrs by Western blot analysis; assay type: cell-based
[21] = Toxicity in Swiss albino mouse assessed as induction of adverse events at 50 mg/kg, ip administered as single dose and measured up to 8 hrs; assay type: organism-based; conditions: in vivo
[22] = test system: HT-29; assay: Inhibition of ERK phosphorylation in human HT-29 cells pre-incubated for 2 hrs followed by compound addition at 0.1 uM and further incubated for 8 hrs by Western blot analysis
[23] = test system: HT-29; assay: Effect on global proteome expression in human HT-29 cells at 0.1 uM incubated for 8 hrs by mass spectrometry analysis based global proteome analysis; assay type: functional, cell-based
Method in brief: (§3)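 HT-29 cells were treated 8 h (0.1% DMSO vehicle) and then lysed in 8 M urea/100 mM Tris pH 8.0 with sonication. Proteins were reduced with 5 mM DTT, alkylated with 15 mM IAA and digested overnight with trypsin (1:100). Peptides were analysed on a 130 min nanoLC gradient by Q Exactive HF-X data-dependent MS (top-20 HCD). Run in duplicate.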

[24] = test system: HT-29; assay: Antiproliferative activity against human HT-29 cells at 0.00017 to 10 uM in presence of 400 nM ZSTK474 incubated for 3 days by WST-8 assay; assay type: functional, cell-based; conditions: dose 0.00017-10 µM, time 3.0 day
Method in brief: (§4)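 Cells grown in DMEM, RPMI-1640 or EMEM with 10% FBS and penicillin/streptomycin. They were exposed for 3 days to a dilution series of degrader combined with fixed PLX4032 (100 nM) or ZSTK474 (400 nM). Live-cell signal was read by WST-8. Triplicate points, mean ± SD of three independent experiments. Student's t-test per concentration versus DMSO.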

[25] = test system: SK-MEL-28; assay: Antiproliferative activity against human SK-MEL-28 cells at 0.00017 to 10 uM in presence of 100 nM PLX4032 incubated for 3 days by WST-8 assay; assay type: functional, cell-based; conditions: dose 0.00017-10 µM, time 3.0 day; method in brief: as §4
[26] = test system: HT-29; assay: Antiproliferative activity against human HT-29 cells at 0.00017 to 10 uM in presence of 100 nM PLX4032 incubated for 3 days by WST-8 assay; assay type: functional, cell-based; conditions: dose 0.00017-10 µM, time 3.0 day; method in brief: as §4
[27] = test system: SK-MEL-28; assay: Antiproliferative activity against human SK-MEL-28 cells at 0.00017 to 10 uM in presence of 400 nM ZSTK474 incubated for 3 days by WST-8 assay; assay type: functional, cell-based; conditions: dose 0.00017-10 µM, time 3.0 day; method in brief: as §4
[28] = test system: SU-DHL-1; assay: Antiproliferative activity against human SU-DHL-1 cells incubated for 3 days by WST8 assay; assay type: functional; conditions: SU-DHL-1, 72 h, time 3 day
[29] = test system: HT-29; assay: Antiproliferative activity against human HT-29 cells incubated for 3 days by WST8 assay; assay type: functional; conditions: HT-29, 72 h, time 3 day
[30] = test system: HT-29; assay: Effect on global proteome expression in human HT-29 cells at 0.3 uM incubated for 8 hrs by mass spectrometry analysis based global proteome analysis; assay type: functional, cell-based; method in brief: as §3
[31] = test system: SK-MEL-28; assay: Antiproliferative activity against human SK-MEL-28 cells incubated for 3 days by WST8 assay; assay type: functional; conditions: SK-MEL-28, 72 h, time 3 day

In the case of `O=C1CCC(N2C(=O)c3ccc(NCCOCCOCCOCCOCCOCCNCCCONC(=O)c4ccc(F)c(F)c4Nc4ccc(I)cc4F)cc3C2=O)C(=O)N1` (stereo unspecified), the inhibition [1] is reported as “Active”, the inhibition [2] is reported as “inactive” and the inhibition [3] is reported as “inactive”. For the same molecule, the inhibition [4] was “Dose-dependent effect”, the inhibition [5] was “Active” and the inhibition [6] was “inactive”. For the same molecule, the inhibition [7] was “inactive”.
With `Cc1ncsc1-c1ccc([C@H](C)NC(=O)[C@H]2C[C@H](O)CN2C(=O)[C@@H](NC(=O)CCCCCCCCCCN(C)CCCONC(=O)c2ccc(F)c(F)c2Nc2ccc(I)cc2F)C(C)(C)C)cc1` the inhibition [8] was “inactive”, the Activity [9] was “inactive” and the inhibition [10] was “inactive”. The inhibition [11] was “inactive” and the inhibition [12] was “inactive”.
In the case of `Cc1ncsc1-c1ccc([C@H](C)NC(=O)[C@@H]2C[C@@H](O)CN2C(=O)[C@@H](NC(=O)CCCCCCCCCCN(C)CCCONC(=O)c2ccc(F)c(F)c2Nc2ccc(I)cc2F)C(C)(C)C)cc1`, the inhibition [8] is reported as “Active”, the Activity [13] is reported as “Non-Toxic” and the Activity [9] is reported as “Active”. The inhibition [14] was “inactive”, the Activity [15] was “Non-Toxic” and the Drug uptake [16] was “Active”. For the same molecule, the inhibition [17] was “Active”, the inhibition [18] was “inactive” and the inhibition [19] was “inactive”. The inhibition [4] was “Dose-dependent effect”, the inhibition [20] was “Active” and the Activity [21] was “Non-Toxic”. The inhibition [22] was “inactive”, the inhibition [11] was “Active” and the inhibition [12] was “Active”.
For `Cc1ncsc1-c1ccc([C@H](C)NC(=O)[C@H]2C[C@H](O)CN2C(=O)[C@@H](NC(=O)CCCCCCCCCCCNCCCCONC(=O)c2ccc(F)c(F)c2Nc2ccc(I)cc2F)C(C)(C)C)cc1`, the inhibition [8] was “inactive”, the Activity [9] was “inactive” and the Activity [23] was “inactive”. The inhibition [10] was “inactive”, the inhibition [11] was “inactive” and the inhibition [12] was “inactive”.
For `Cc1ncsc1-c1ccc([C@H](C)NC(=O)[C@@H]2C[C@@H](O)CN2C(=O)[C@@H](NC(=O)CCCCCCCCCCCNCCCCONC(=O)c2ccc(F)c(F)c2Nc2ccc(I)cc2F)C(C)(C)C)cc1`, the inhibition [8] was “Active”, the Activity [13] was “Non-Toxic” and the Activity [9] was “Active”. For the same molecule, the inhibition [14] was “inactive”, the Activity [24] was “Active” and the Activity [25] was “Active”. For the same molecule, the Activity [15] was “Non-Toxic”, the Drug uptake [16] was “Active” and the inhibition [17] was “Active”. The inhibition [18] was “inactive”, the Activity [26] was “Active” and the inhibition [19] was “inactive”. For the same molecule, the inhibition [4] was “Dose-dependent effect”, the inhibition [20] was “Active” and the Activity [21] was “Non-Toxic”. For the same molecule, the Activity [27] was “Active”, the inhibition [22] was “inactive” and the inhibition [11] was “Active”. For the same molecule, the inhibition [12] was “Active”.
`Cc1ncsc1-c1ccc([C@H](C)NC(=O)[C@@H]2C[C@@H](O)CN2C(=O)[C@@H](NC(=O)COCCOCCOCCNC(=O)CCc2ccc(S(=O)(=O)Nc3cc(C)c(=O)n(C)c3Nc3ccc(I)cc3F)cc2)C(C)(C)C)cc1` gave a GI50 [28] of 2400 nM.
`Cc1ncsc1-c1ccc(CNC(=O)[C@@H]2C[C@@H](O)CN2C(=O)[C@@H](NC(=O)CCNCCCONC(=O)c2ccc(F)c(F)c2Nc2ccc(I)cc2F)C(C)(C)C)cc1` showed a GI50 [29] of 5000 nM.
In the case of `CN1C(=O)CCC(N2C(=O)c3ccc(NCCOCCOCCOCCOCCOCCNCCCONC(=O)c4ccc(F)c(F)c4Nc4ccc(I)cc4F)cc3C2=O)C1=O` (stereo unspecified), the Activity [30] is reported as “inactive”, the inhibition [5] is reported as “inactive” and the inhibition [10] is reported as “inactive”.
For `Cc1ncsc1-c1ccc(CNC(=O)[C@@H]2C[C@@H](O)CN2C(=O)[C@@H](NC(=O)CCCCCCCCCNCCCONC(=O)c2ccc(F)c(F)c2Nc2ccc(I)cc2F)C(C)(C)C)cc1`, the GI50 [29] was 500 nM.
Molecule `O=C1CCC(N2C(=O)c3ccc(NCCCCCCCNCCCONC(=O)c4ccc(F)c(F)c4Nc4ccc(I)cc4F)cc3C2=O)C(=O)N1` (stereo unspecified) has a GI50 [29] of 500 nM.
Molecule `Cc1ncsc1-c1ccc([C@H](C)NC(=O)[C@@H]2C[C@@H](O)CN2C(=O)[C@@H](NC(=O)CCCCCCCCCCNCCCONC(=O)c2ccc(F)c(F)c2Nc2ccc(I)cc2F)C(C)(C)C)cc1` has a GI50 [31] of 83 nM and a GI50 [29] of 130 nM.
